Test results: ChEMBL document CHEMBL1811845, “Modulation of GABAA-receptors by honokiol and derivatives: subtype selectivity and structure-activity relationship” (J Med Chem, 2011)

Assays:
[1] = Octanol-water partition coefficient, log P of the compound; assay type: physicochemical
[2] = biological target: T1, GABA-A receptor; GABA-A site (alpha1/beta2 interface) (Homo sapiens) (UniProt P14867+P47870); assay: Modulation of GABA Aalpha1beta2 receptor expressed in Xenopus laevis oocytes assessed as potentiation of GABA-induced chloride current at holding potential -70 mV at 30 uM by two-microelectrode voltage clamp technique relative to GABA; assay type: cell-based; conditions: Oocyte
Outline: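 Single-concentration screen at 30 μM on α1β2 receptors (cRNA 1:1) in Xenopus oocytes. Enhancement was (I(GABA+compound)/IGABA)−1. DMSO was matched in control and test solutions, maximum 0.3% in the bath.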

[3] = biological target: T2, GABA-A receptor; GABA-A site (alpha1/beta2 interface) (Homo sapiens, UniProt P14867+P47870); assay: Modulation of GABA Aalpha1beta2 receptor expressed in Xenopus laevis oocytes assessed as potentiation of GABA-induced chloride current at holding potential -70 mV by two-microelectrode voltage clamp technique; assay type: cell-based, Oocyte
T2 sequence (P14867 whole entry): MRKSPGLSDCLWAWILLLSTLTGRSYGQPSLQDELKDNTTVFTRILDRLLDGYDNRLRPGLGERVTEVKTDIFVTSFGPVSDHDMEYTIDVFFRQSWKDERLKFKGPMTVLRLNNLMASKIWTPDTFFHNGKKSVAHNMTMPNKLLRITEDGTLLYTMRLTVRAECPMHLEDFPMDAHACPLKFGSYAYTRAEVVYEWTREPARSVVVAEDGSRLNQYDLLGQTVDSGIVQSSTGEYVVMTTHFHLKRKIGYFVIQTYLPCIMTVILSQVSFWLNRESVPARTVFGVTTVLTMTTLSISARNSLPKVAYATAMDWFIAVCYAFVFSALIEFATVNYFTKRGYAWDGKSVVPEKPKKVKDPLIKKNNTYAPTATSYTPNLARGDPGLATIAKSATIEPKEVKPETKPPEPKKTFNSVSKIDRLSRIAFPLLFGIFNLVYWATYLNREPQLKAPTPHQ
T2 sequence (P47870 whole entry): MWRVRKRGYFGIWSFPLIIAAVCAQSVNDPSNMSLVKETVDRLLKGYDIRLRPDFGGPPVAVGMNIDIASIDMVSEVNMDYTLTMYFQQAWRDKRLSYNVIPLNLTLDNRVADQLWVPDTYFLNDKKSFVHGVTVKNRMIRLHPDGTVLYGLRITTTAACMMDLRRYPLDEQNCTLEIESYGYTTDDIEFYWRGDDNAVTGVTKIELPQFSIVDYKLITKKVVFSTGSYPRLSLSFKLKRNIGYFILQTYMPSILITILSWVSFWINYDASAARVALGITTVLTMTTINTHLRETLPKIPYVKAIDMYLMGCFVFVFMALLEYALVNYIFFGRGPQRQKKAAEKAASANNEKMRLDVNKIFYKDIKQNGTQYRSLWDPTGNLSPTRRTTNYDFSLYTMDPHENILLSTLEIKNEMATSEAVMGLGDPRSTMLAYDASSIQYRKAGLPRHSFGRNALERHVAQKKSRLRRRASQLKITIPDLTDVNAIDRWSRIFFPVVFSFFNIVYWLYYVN
Outline: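 Stage V–VI Xenopus oocytes, defolliculated with 2 mg/mL collagenase, injected with α(1, 2, 3 or 5) and β2 cRNAs mixed 1:1, then kept at 18 °C in ND96 (pH 7.4). Enhancement = I(GABA+compound)/IGABA − 1. Curves were Hill-fitted for EC50. Bath DMSO was at most 0.3%, matched in controls.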

[4] = biological target: T1, GABA-A receptor; GABA-A site (alpha1/beta2 interface) (Homo sapiens); assay: Modulation of GABA Aalpha1beta2 receptor expressed in Xenopus laevis oocytes assessed as potentiation of GABA-induced chloride current at holding potential -70 mV by two-microelectrode voltage clamp technique relative to GABA; assay type: cell-based; conditions: Oocyte
Outline: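 Oocytes were injected with α1, α2, α3 or α5 plus β2 cRNA at a 1:1 ratio and stored at 18 °C in ND96, pH 7.4. Enhancement was (I(GABA+compound)/IGABA)−1, and concentration-response data were Hill-fitted for EC50 and nH. Matched DMSO was ≤0.3%.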

SMILES | logP ([1]; read-out: logP) | Activity [2] [%] | EC50 [3] [µM] | Smax [4] [%] | logP [1]
C=CCc1ccc(OCCCCC)c(-c2ccc(O)c(CC=C)c2)c1 | 7.27 | 13 |  |  | 
C=CCc1ccc(O)c(-c2cc(CC=C)ccc2O)c1 [MAGNOLOL] | 5.16 | 357 | 36.8 | 963 | 
C=CCc1cc(NCC)c(O)c(-c2ccc(OC)c(CC=C)c2)c1 | 5.45 | 2140 | 7.7 | 2290 | 
C=CCc1ccc(OCCCCC)c(-c2ccc(OCCCCC)c(CC=C)c2)c1 |  | 1 |  |  | 9.37
C=CCc1ccc(O)c(-c2ccc(OC)c(/C=C\C)c2)c1 | 5.45 | 605 | 19.7 | 1000 | 
C=CCc1ccc(OC2CC2)c(-c2ccc(OCCC)c(CC=C)c2)c1 | 6.38 | 339 | 22 | 608 | 
C=CCc1ccc(OCCC)c(-c2ccc(O)c(CC=C)c2)c1 | 6.38 | 93 | 14.8 | 145 | 
CCCCC=CCc1ccc(O)c(-c2ccc(OC)c(CC=CCCCC)c2)c1 (mixture of isomers) | 8.36 | -2 | 2 |  | 
C=CCc1cccc(-c2cccc(CC=C)c2O)c1O | 5.09 | 53 | 35.2 | 148 | 
C=CCc1ccc(O)c(-c2ccc(OCC)c(CC=C)c2)c1 | 5.77 | 345 | 59.9 | 865 | 
CCCc1ccc(O)c(-c2ccc(OC)c(CCC)c2)c1 | 6.01 | 1060 | 12.7 | 1440 | 
C=CCc1ccc(OCC)c(-c2ccc(O)c(CC=C)c2)c1 | 5.77 | 1080 | 14.3 | 1400 | 

Now from value to compound:

logP ([1]; read-out: logP) | Activity [2] [%] | EC50 [3] [µM] | Smax [4] [%] | logP [1] | SMILES
6.37 | 14 |  |  |  | C=CCc1ccc(OCC)c(-c2ccc(OCC)c(CC=C)c2)c1
5.38 | 215 | 18.5 | 326 |  | C=CCc1cc(-c2ccc(OC)c(CC=C)c2)c(O)c(N(C)C)c1
3.64 | 68 | 34.2 | 161 |  | COc1ccc(-c2cc(CC(C)O)ccc2O)cc1CC(C)O (stereo unspecified)
2.72 | 15 | 105 | 177 |  | COc1ccc(-c2cc(CCO)ccc2O)cc1CCO
5.4 | 120 | 25 | 227 |  | C=CCc1cc(-c2ccc(OC)c(CC=C)c2)c(O)c([N+](=O)[O-])c1
4.79 | 2180 | 12.4 | 2710 |  | C=CCc1cc(N)c(O)c(-c2ccc(OC)c(CC=C)c2)c1
5.99 | 589 | 16.9 | 952 |  | C=CCc1ccc(O)c(-c2ccc(OC)c(CC(C)Br)c2)c1 (stereo unspecified)
5.69 | 110 | 42.1 | 368 |  | C=CCc1ccc(OC)c(-c2ccc(OC)c(CC=C)c2)c1
7.6 | 22 |  |  |  | C=CCc1ccc(OCCC)c(-c2ccc(OCCC)c(CC=C)c2)c1
5.99 | 1230 | 8.4 | 1340 |  | C=CCc1cc(-c2cc(CC(C)Br)ccc2O)ccc1OC (stereo unspecified)
1.57 | 4 |  |  |  | COc1ccc(-c2cc(CC(O)CO)ccc2O)cc1CC(O)CO (stereo unspecified)
7.27 | 28 |  |  |  | C=CCc1ccc(O)c(-c2ccc(OCCCCC)c(CC=C)c2)c1
5.16 | 73 | 23.7 | 110 |  | C=CCc1cc(-c2ccc(O)c(CC=C)c2)ccc1O
6.06 | 7 |  |  |  | C=CCc1cc(-c2ccc(OC)c(CC=C)c2)c(O)c(N(CC)CC)c1
5.43 | 687 | 54.3 | 2800 |  | C=CCc1ccc(O)c(-c2cc(CC=C)ccc2OC)c1
5.11 | 1840 | 9.3 | 2030 |  | C=CCc1cc(NC)c(O)c(-c2ccc(OC)c(CC=C)c2)c1
5.43 | 822 | 27.2 | 1530 |  | C=CCc1ccc(O)c(-c2ccc(OC)c(CC=C)c2)c1 [METHYLHONOKIOL]
